Test results as given in ChEMBL document CHEMBL5104104, “Inhibition of N-type calcium ion channels by tricyclic antidepressants - experimental and theoretical justification for their use for neuropathic pain” (RSC Med Chem, 2022).
pIC50: −log10 of the molar value.

Molecular target: Voltage-dependent N-type calcium channel subunit alpha-1B (Homo sapiens, UniProt Q00975)
Assay: Inhibition of endogenous human CaV2.2 in human SH-SY5Y cells in presence of nifedipine by Calcium 4 dye based calcium influx fluorescence-imaging assay
Type: cell-based
Method in brief: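 SH-SY5Y neuroblastoma cells with endogenous Cav2.2, seeded 48 h before assay and loaded with Calcium 4 dye in HEPES buffer pH 7.4 with 0.1% BSA and 10 µM nifedipine (30 min, 37 °C). Compound preincubated 300 s. Channels then opened with 90 mM KCl plus 5 mM CaCl2, fluorescence read 300 s more. 3-fold serial dilutions from 100 µM (1% DMSO). IC50 from concentration–response curves, mean ± SEM, n = 3–5.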

Voltage-dependent N-type calcium channel subunit alpha-1B, sequence (Q00975 whole entry): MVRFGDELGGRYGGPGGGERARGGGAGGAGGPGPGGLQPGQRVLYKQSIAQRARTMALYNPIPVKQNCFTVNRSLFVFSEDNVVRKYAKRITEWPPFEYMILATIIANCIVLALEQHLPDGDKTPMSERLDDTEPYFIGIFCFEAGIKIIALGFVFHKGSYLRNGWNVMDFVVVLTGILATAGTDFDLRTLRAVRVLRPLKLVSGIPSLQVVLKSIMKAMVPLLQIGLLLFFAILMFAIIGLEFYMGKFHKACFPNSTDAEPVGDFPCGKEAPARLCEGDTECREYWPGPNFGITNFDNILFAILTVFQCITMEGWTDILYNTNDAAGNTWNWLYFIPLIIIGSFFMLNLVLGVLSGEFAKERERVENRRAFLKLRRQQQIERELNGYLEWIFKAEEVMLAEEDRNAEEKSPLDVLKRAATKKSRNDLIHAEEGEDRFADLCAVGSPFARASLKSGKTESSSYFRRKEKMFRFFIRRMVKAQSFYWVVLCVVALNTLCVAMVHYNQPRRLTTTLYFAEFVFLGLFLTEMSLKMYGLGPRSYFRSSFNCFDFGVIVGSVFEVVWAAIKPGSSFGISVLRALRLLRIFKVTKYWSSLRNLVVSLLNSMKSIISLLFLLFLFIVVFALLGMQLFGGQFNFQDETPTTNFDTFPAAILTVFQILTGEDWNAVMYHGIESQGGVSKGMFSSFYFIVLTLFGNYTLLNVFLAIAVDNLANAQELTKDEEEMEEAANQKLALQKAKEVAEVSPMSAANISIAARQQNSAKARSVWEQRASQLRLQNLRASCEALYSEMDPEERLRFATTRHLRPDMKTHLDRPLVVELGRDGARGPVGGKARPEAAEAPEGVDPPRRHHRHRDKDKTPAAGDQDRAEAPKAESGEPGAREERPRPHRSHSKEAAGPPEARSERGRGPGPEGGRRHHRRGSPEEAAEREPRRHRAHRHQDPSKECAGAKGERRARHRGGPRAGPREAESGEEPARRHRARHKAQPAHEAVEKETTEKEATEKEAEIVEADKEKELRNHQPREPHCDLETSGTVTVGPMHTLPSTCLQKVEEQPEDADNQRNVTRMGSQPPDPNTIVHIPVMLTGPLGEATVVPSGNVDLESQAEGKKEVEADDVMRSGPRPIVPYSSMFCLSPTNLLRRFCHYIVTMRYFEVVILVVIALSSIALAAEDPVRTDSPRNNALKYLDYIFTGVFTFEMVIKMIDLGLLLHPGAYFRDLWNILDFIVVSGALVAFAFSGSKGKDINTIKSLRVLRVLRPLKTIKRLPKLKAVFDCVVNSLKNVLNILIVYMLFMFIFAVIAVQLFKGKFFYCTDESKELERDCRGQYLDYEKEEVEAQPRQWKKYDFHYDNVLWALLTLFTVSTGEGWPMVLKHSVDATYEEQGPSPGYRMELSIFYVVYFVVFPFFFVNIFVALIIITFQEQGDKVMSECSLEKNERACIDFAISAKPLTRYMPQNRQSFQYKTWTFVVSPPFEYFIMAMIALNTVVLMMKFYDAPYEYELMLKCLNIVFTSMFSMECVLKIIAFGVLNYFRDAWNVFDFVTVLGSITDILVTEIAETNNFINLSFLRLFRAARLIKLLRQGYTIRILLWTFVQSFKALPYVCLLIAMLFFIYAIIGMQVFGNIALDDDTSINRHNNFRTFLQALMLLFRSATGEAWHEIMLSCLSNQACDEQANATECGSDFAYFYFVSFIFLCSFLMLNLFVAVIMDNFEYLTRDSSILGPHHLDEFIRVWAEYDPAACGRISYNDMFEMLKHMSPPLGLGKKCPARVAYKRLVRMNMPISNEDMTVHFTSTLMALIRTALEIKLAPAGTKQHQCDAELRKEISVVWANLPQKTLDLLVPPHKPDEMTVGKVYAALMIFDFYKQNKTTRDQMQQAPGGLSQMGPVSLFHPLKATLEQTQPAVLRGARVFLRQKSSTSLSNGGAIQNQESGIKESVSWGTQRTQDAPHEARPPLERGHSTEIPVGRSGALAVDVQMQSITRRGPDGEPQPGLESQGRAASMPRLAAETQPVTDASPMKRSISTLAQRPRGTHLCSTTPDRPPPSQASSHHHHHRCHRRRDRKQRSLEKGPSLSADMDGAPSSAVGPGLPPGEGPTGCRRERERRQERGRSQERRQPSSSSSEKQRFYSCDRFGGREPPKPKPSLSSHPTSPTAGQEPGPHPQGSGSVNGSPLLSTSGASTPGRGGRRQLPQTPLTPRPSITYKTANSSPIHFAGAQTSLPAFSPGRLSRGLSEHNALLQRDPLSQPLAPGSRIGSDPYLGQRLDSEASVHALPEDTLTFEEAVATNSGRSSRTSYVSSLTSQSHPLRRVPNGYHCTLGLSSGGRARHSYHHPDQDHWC

SMILES	pIC50
CN(C)CCC=C1c2ccccc2CCc2ccccc21 [AMITRIPTYLINE]	4.92
Clc1ccc2c(c1)C(N1CCNCC1)=Nc1ccccc1O2 [AMOXAPINE]	4.57
CN(C)CC/C=C1\c2ccccc2COc2ccccc21 [E-DOXEPIN]	4.74
CN(C)CCCN1c2ccccc2CCc2ccccc21 [IMIPRAMINE]	4.66
OCCN1CCN(CCCN2c3ccccc3C=Cc3ccccc32)CC1 [OPIPRAMOL]	4.62
CC(CN1c2ccccc2Sc2ccccc21)N(C)C (stereo not drawn) [PROMETHAZINE]	4.74
CNCCCC1c2ccccc2C=Cc2ccccc21 [PROTRIPTYLINE]	4.85

Stronger by pIC50, values ahead:

pIC50	SMILES
4.96	CNCCCN1c2ccccc2CCc2ccccc21 [DESIPRAMINE]
4.96	CC(CN(C)C)CN1c2ccccc2CCc2ccccc21 (stereo not drawn) [TRIMIPRAMINE]
5.00	CN(C)CCC=C1c2ccccc2C=Cc2ccccc21 [CYCLOBENZAPRINE]
5.00	CNCCCC12CCC(c3ccccc31)c1ccccc12 [MAPROTILINE]
5.00	CNCCC=C1c2ccccc2CCc2ccccc21 [NORTRIPTYLINE]
5.05	CN(C)CCCN1c2ccccc2CCc2ccc(Cl)cc21 [CLOMIPRAMINE]
